Among the data in ChEMBL document CHEMBL5653631, “A Potent and Selective ULK1 Inhibitor Suppresses Autophagy and Sensitizes Cancer Cells to Nutrient Stress” (iScience, 2018) are inhibition and fold change (FC) values, retold here.

Assay [1] concerns the target T1, Serine/threonine-protein kinase TAO3 (Homo sapiens) (UniProt Q9H2K8).
T1 sequence (whole entry): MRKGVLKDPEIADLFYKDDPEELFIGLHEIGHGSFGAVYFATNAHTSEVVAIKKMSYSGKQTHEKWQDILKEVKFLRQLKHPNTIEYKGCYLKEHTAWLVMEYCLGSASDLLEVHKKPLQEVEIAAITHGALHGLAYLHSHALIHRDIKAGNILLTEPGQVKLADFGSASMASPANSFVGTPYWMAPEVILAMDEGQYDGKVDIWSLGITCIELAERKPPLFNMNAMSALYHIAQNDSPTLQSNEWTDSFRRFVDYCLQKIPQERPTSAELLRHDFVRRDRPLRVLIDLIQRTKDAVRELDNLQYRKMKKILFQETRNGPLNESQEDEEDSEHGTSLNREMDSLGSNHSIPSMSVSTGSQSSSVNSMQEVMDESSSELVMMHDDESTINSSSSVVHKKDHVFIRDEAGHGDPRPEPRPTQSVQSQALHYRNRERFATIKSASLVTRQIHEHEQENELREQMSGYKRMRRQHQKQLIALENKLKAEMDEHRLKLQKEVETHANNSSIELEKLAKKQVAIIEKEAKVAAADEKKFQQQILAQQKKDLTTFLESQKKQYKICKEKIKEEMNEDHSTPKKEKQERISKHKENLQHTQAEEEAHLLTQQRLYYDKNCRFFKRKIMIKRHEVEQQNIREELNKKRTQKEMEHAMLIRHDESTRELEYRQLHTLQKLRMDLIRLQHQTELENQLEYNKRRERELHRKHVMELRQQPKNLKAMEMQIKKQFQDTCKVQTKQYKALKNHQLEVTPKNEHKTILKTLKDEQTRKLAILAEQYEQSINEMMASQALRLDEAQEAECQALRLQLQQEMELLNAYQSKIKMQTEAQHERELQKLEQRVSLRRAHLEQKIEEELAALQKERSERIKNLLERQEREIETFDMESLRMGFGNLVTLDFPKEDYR
Put plainly: Inhibition of human recombinant TAO3 at 40 nM in presence of ATP by radiometric assay relative to control.

Assay [2] addresses Serine/threonine-protein kinase WNK3 (Homo sapiens) (UniProt Q9BYP7). The experiment in a line: Inhibition of human recombinant Wnk3 at 500 nM in presence of ATP by radiometric assay relative to control.
The target of assay [3] is ALK tyrosine kinase receptor (Homo sapiens) (UniProt Q9UM73). Put plainly: Inhibition of human recombinant ALK at 500 nM related to control ULK1. Put shortly: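 Panel of 327 recombinant human kinases, each assayed in vitro by radiometric activity assay in duplicate at a single inhibitor concentration per compound, chosen with reference to its ULK1 inhibition. Activity remaining was expressed as percent of vehicle control, and percent inhibition was calculated as 100 minus percent activity remaining.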
Sequence of ALK tyrosine kinase receptor (Homo sapiens) (Q9UM73 19-1620 limits assumed): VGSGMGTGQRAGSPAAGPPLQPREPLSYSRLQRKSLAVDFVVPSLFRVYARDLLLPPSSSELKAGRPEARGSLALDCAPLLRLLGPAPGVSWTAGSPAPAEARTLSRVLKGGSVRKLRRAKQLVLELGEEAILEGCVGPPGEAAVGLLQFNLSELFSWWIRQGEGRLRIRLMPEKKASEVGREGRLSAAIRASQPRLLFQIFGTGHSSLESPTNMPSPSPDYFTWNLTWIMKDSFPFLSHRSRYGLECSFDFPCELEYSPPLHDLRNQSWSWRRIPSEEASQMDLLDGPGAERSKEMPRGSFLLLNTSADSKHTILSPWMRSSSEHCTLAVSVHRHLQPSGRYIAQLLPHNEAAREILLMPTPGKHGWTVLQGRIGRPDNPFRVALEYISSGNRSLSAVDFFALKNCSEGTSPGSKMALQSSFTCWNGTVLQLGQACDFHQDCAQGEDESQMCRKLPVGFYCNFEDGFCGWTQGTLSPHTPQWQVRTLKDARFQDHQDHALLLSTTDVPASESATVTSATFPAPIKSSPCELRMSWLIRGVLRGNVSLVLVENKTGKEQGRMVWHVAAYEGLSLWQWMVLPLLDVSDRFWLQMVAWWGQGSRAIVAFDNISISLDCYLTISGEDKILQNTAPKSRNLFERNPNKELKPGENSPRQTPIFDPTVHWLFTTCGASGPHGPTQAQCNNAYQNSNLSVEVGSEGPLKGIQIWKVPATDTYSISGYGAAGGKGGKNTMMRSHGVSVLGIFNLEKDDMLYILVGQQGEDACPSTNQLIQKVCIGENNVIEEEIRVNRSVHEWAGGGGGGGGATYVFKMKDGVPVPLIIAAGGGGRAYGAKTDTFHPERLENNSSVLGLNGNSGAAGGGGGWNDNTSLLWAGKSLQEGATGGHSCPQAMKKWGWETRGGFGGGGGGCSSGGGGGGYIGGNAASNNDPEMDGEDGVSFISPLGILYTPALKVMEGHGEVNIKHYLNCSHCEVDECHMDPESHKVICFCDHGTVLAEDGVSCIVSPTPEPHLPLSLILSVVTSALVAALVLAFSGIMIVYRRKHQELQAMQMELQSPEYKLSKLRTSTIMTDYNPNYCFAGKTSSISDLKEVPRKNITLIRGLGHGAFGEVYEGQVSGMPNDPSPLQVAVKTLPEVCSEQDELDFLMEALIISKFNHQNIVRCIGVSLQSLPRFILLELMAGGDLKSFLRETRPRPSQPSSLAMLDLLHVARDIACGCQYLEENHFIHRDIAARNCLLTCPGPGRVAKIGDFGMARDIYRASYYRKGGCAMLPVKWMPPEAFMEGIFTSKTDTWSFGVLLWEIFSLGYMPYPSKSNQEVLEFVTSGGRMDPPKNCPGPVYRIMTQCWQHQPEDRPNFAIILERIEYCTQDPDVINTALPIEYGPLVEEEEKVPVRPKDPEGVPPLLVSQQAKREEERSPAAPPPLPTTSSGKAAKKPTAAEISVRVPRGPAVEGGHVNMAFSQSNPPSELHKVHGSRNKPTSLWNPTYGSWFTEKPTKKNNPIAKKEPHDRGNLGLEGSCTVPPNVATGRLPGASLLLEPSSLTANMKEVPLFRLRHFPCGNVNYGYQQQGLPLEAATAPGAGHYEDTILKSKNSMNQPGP

The target in assay [4] is Protein kinase C gamma type (Homo sapiens) (UniProt P05129). Put plainly: Inhibition of human recombinant PKCg at 500 nM related to control ULK1.
The target of assay [5] is T2, Bone morphogenetic protein receptor type-2 (Homo sapiens) (UniProt Q13873).
T2 sequence (whole entry): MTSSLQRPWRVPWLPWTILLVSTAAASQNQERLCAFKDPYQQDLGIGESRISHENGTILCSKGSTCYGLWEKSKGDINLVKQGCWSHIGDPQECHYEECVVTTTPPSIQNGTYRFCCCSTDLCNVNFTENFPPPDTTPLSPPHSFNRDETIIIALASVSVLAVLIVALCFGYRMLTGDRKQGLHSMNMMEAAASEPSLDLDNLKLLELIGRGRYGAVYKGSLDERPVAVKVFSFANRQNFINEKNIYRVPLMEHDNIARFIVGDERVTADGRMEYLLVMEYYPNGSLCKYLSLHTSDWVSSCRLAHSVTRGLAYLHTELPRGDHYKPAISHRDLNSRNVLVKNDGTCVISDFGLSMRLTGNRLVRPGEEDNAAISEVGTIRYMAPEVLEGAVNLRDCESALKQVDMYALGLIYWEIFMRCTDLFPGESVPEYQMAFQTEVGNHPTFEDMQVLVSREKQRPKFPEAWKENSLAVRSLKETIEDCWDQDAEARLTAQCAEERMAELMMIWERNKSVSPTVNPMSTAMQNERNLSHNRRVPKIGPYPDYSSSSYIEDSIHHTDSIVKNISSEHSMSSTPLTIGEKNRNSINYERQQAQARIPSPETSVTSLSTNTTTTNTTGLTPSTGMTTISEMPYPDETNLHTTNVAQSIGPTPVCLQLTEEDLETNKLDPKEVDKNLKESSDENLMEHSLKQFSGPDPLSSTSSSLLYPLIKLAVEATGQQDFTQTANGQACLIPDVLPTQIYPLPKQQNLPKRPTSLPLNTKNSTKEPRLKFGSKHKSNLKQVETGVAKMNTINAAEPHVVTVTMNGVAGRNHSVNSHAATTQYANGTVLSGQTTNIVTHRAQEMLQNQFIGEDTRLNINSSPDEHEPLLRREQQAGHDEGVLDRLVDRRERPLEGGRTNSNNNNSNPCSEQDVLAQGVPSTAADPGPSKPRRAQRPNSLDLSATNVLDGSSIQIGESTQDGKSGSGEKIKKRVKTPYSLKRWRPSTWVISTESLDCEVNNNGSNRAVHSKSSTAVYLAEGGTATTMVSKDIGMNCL
The experiment in a line: Inhibition of human recombinant BMPR2 at 15 nM in presence of ATP by radiometric assay relative to control. The method, boiled down:
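Part of a radiometric in vitro activity panel of 327 recombinant human kinases. Each kinase was tested in duplicate at one inhibitor concentration. Activity remaining was expressed as a percentage of the vehicle control, and percent inhibition was taken as 100 minus that value.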

For assay [6], the target named is Cyclin-dependent kinase 9 (Homo sapiens) (UniProt P50750). Put plainly: Inhibition of human recombinant CDK9 at 15 nM in presence of ATP by radiometric assay relative to control.
Sequence of Cyclin-dependent kinase 9 (Homo sapiens) (P50750 whole entry): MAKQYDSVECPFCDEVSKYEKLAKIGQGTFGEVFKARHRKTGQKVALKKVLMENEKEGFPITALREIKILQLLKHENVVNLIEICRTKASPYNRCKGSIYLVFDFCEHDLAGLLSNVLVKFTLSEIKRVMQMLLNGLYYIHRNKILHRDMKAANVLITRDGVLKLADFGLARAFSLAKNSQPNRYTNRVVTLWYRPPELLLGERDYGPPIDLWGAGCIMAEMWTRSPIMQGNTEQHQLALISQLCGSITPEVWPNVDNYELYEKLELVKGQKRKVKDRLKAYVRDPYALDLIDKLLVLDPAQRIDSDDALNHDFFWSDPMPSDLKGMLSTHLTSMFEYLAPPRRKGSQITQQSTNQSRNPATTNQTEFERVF

Molecules are shown by their SMILES.

Sequence of Serine/threonine-protein kinase WNK3 (Homo sapiens) (Q9BYP7 whole entry): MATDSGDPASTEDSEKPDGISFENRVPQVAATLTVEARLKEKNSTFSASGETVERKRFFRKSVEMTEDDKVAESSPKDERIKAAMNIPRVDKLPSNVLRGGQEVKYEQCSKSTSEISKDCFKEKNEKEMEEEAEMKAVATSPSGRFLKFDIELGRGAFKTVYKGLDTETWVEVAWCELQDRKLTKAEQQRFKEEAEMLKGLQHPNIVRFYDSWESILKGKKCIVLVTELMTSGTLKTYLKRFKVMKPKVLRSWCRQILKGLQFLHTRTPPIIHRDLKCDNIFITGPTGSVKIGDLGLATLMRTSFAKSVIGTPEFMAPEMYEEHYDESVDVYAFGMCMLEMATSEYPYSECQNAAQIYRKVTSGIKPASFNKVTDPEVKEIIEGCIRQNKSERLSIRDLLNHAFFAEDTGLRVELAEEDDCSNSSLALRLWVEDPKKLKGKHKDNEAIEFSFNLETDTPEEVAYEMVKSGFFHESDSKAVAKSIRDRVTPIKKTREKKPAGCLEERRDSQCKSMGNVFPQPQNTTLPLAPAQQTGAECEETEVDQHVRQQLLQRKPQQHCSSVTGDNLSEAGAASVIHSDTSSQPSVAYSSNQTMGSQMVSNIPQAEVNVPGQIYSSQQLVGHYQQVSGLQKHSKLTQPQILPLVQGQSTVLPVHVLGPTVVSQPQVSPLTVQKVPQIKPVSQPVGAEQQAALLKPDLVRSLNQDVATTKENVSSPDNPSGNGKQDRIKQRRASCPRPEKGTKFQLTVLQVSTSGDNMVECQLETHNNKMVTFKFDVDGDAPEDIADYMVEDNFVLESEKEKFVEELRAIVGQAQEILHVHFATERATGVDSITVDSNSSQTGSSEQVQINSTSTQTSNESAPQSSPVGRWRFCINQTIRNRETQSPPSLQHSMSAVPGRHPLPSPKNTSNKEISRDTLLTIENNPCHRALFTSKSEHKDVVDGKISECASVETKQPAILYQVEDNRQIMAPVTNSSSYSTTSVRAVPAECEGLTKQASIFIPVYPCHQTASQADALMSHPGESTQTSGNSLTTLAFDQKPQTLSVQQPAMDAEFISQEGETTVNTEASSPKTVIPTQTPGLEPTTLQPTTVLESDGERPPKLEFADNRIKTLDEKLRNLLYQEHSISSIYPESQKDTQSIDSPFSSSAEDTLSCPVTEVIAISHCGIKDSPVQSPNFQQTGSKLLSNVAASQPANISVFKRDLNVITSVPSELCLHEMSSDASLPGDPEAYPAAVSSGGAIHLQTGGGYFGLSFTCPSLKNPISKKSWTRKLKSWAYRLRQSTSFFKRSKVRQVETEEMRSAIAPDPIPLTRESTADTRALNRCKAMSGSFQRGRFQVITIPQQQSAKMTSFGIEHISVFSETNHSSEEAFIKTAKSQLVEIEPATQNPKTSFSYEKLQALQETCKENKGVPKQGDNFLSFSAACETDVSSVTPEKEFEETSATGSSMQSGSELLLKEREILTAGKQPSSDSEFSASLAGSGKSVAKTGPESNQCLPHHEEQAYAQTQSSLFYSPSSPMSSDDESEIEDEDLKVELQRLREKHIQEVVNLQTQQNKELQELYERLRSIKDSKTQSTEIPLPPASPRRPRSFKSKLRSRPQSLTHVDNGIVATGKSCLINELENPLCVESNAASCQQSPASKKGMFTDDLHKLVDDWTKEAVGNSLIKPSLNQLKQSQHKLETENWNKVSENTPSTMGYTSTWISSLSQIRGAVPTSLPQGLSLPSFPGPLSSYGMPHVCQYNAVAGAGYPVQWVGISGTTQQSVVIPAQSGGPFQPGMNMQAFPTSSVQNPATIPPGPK

Take `O=C(N[C@@H](C1CC1)C(F)(F)F)c1cc(-c2cnn3cc(-c4ccc(F)cc4)cnc23)cs1`: the inhibition in assay [1] worked out at 0%.

For `CNC(=O)c1ccccc1Oc1nc(Nc2cc(OC)c(OC)c(OC)c2)ncc1Br`, the inhibition in assay [2] stood at 6%. The values for the fold change (FC) in assay [3] and in assay [4] were 0 and 0.12, respectively.

As to `CC(C)[C@H](NC(=O)c1cc(-c2cnn3cc(-c4ccc(OCCN5CCCCC5)cc4)cnc23)cs1)C(F)(F)F`, the figures for the inhibition in assay [5] and in assay [6] were 5% and 0%, respectively.

Broadly, the inhibition is the share of the control response that was lost under treatment.
